Experimental data published in ChEMBL document CHEMBL4808239, “Challenges of short substrate analogues as SARS-CoV-2 main protease inhibitors” (Bioorg Med Chem Lett, 2021).
Calls of active or inactive are those of the source. No cut-off for these calls is given here. Starred links: 1 amine or outer side, 2 acyl side, 3 side chain; linkers in the order of their positions; H or OH if unused. Non-standard residues stand in square brackets, D forms with d. Residues, ends and D or L forms follow the SMILES beside them. X1 = N#Cc1cc(C[C@H](N[*:1])C(=O)[*:2])ccn1; Tle = CC(C)(C)[C@H](N)C(=O)O; Thz = O=C(O)[C@@H]1CSCN1; Abu = CC[C@H](N)C(=O)O

What follows are molecules tested against Replicase polyprotein 1ab (Severe acute respiratory syndrome coronavirus 2, UniProt P0DTD1) (assay: Inhibition of SARS CoV-2 main protease using DABCYL-KTSAVLQ1SGFRKM-E(EDANS)-NH2 as substrate by FRET based assay).
CC[C@H](NC(C)=O)C(=O)N[C@H](C(=O)N[C@@H](CC(C)C)C(=O)N[C@@H](CCC(N)=O)C(N)=O)C(C)(C)C (Ac-[Abu][Tle]LQ-NH2) showed an IC50 greater than 100 µM. For CC(C)C[C@@H]1NC(=O)[C@H](C(C)C)NC(=O)[C@H](C)NC(=O)[C@H](C)NC(=O)[C@@H]2CSC(=N2)c2cc(ccn2)C[C@@H](C(N)=O)NC(=O)[C@H](C)NC(=O)[C@H](CC(N)=O)NC1=O, the IC50 was greater than 100 µM. Molecule CC(C)C[C@@H]1NC(=O)[C@H](CCCNC(=N)N)NC(=O)[C@H](C)NC(=O)[C@@H]2CSC(=N2)c2cc(ccn2)C[C@@H](C(N)=O)NC(=O)[C@H](CCC(=O)O)NC1=O has an IC50 greater than 100 µM. Work on CC(C)C[C@@H]1NC(=O)[C@H](C(C)C)NC(=O)[C@@H]2CSC(=N2)c2cc(ccn2)C[C@@H](C(N)=O)NC(=O)[C@H](CO)NC(=O)[C@H](CCC(N)=O)NC1=O yielded an IC50 greater than 100 µM. For CC(C)C[C@@H]1NC(=O)[C@H](C(C)C)NC(=O)[C@H](C(C)C)NC(=O)[C@@H]2CSC(=N2)c2cc(ccn2)C[C@@H](C(N)=O)NC(=O)[C@H](CCC(=O)O)NC1=O, the IC50 was greater than 100 µM. Work on CC(C)C[C@H](NC(=O)[C@@H](NC(=O)[C@H](C)NC(=O)[C@H](C)NC(=O)[C@@H]1CSCN1)C(C)C)C(=O)N[C@@H](CCC(N)=O)C(=O)N[C@@H](C)C(=O)N[C@@H](Cc1ccnc(C#N)c1)C(N)=O (H-[Thz]AAVLQA[X1]-NH2) yielded an IC50 greater than 100 µM.

Each molecule was assayed against Replicase polyprotein 1ab (Severe acute respiratory syndrome coronavirus 2) (UniProt P0DTD1) (assay: Binding affinity to SARS CoV-2 15N/2H-labeled main protease assessed as chemical pertubations at 100 uM by 15HSQC-NMR spectrum analysis).
Summary of the method: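 Wild-type main protease, ¹⁵N/²H-labelled, expressed with His6 tag, Ni-NTA purified and tag-cleaved. [¹⁵N,¹H]-HSQC spectra recorded at 25 °C (600/800 MHz) with and without compound and overlaid to look for chemical shift changes.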
CC(C)C[C@@H]1NC(=O)[C@H](C(C)C)NC(=O)[C@H](C(C)C)NC(=O)[C@@H]2CSC(=N2)c2cc(ccn2)C[C@@H](C(N)=O)NC(=O)[C@H](CCC(N)=O)NC1=O was tested, and the Activity was “inactive”. For CC(C)C[C@@H]1NC(=O)[C@H](C(C)C)NC(=O)[C@H](C)NC(=O)[C@H](C)NC(=O)[C@@H]2CSC(=N2)c2cc(ccn2)C[C@@H](C(N)=O)NC(=O)[C@H](C)NC(=O)[C@H](CCC(N)=O)NC1=O, the Activity was “inactive”.
